Measurements published in article PMC3665005 (Gene therapy, 2012).

Test system: luciferase expression in liver
Assay: HD-stimulated expression after tail vein dosing, luciferase in liver by BLI
Type: in vivo, mice
Conditions: HD-stimulation, 5 min delay, 1 μg pGL3, 0.8 nmol peptide
In short: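 Albino ICR mice (three per group) received polyplex (1 μg pGL3, 0.8 nmol PEGylated peptide) in 50 μl HBM (5 mM Hepes, 0.27 M mannitol, pH 7.4) by tail vein. Saline at 9 wt/vol% body weight (1.8-2.25 ml) was given by tail vein over 5 sec. At 24 hrs, liver BLI under 3% isofluorane, 5 min after i.p. D-luciferin (2.4 mg). Mean and standard deviation reported.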

Q: For (Acr-DLys)3-Acr-DLys-Cys-PEG [1D], which “gene transfer compared with peptide 1 polyplexes (in words)” value is on record?
A: equivalent

Q: (Acr-DLys4)3-Acr-DLys-Cys-PEG [4D] was tested. Which “fold lower gene transfer relative to peptide 4 polyplexes” value did it give?
A: 5 fold
